ChEMBL document CHEMBL1134957, “Synthesis and SAR of 4-carboxy-2-azetidinone mechanism-based tryptase inhibitors” (Bioorg Med Chem Lett, 2002)

Tests used:
[1] = biological target: Tryptase (Homo sapiens, UniProt Q9BZJ3+Q15661+Q9NRR2); experiment: In vitro inhibition of human tryptase.
[2] = species: Homo sapiens; experiment: Selectivity for human tryptase compared to human tissue plasminogen activator tissue.
[3] = species: Homo sapiens; experiment: Selectivity for human tryptase compared to human trypsin.
[4] = species: Homo sapiens; experiment: Selectivity for human tryptase compared to human plasmin.
[5] = Aqueous Stability (half-life period) at pH 7 and 37 degrees; format: ADME; details: aqueous solution
Outline: (§1)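 Compound half-life, reported in hours, was measured by incubation in aqueous buffer at 37 °C, run separately at pH 7 and pH 9.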

[6] = species: Homo sapiens; experiment: Selectivity for human tryptase compared to human urokinase plasminogen activator.
[7] = species: Homo sapiens; experiment: Selectivity for human tryptase compared to human thrombin.
[8] = Aqueous Stability (half-life period) at pH 9 and 37 degrees; format: ADME; details: aqueous solution; outline: as §1
[9] = species: Cavia porcellus; experiment: Dose required for the inhibition of the cellular inflammatory response in ovalbumin-sensitized guinea pigs was evaluated by the reduction in cell count by 70-80%; format: functional
Outline: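 Ovalbumin-sensitized guinea pigs were given saline or compound as an intratracheal spray at two dose levels (75 or 225 per kg), and the tracheal incision was closed. Ovalbumin was injected into the jugular vein about 6 min after dosing, and the animals recovered from anesthesia. Bronchoalveolar lavage cell counts and protein were measured 24 h later. Controls were sham-operated animals without ovalbumin challenge.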

[10] = species: Cavia porcellus; experiment: Effect (increase in lung resistance (Rlung)) on pulmonary mechanics of ovalbumin-sensitized guinea pigs following allergen induced bronchoconstriction; format: functional
Outline: (§2)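 Guinea pigs were sensitized by ip ovalbumin with aluminum hydroxide on days 0 and 14, plus cyclophosphamide (30 mg/kg) on day 12, and used between days 35 and 65. Under Na-pentobarbital anesthesia they were mechanically ventilated, with intratracheal flow and pressure recorded in real time. Ten min before iv ovalbumin challenge, compound was given as an intratracheal aerosol spray. Rlung and Cdyn were recorded as % change (n=9).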

[11] = species: Cavia porcellus; experiment: Effect (decrease in dynamic lung compliance) on pulmonary mechanics of ovalbumin-sensitized guinea pigs following allergen induced bronchoconstriction; format: functional; outline: as §2
[12] = tested on: Cavia porcellus; experiment: Effect (decrease in dynamic lung compliance) on pulmonary mechanics of ovalbumin-sensitized guinea pigs following allergen induced bronchoconstriction upon intratracheal dosage of 75 ug/kg 10 min prior to ovalbumin challenge; format: functional; outline: as §2
[13] = tested on: Cavia porcellus; experiment: Effect (increase in lung resistance (Rlung)) on pulmonary mechanics of ovalbumin-sensitized guinea pigs following allergen induced bronchoconstriction upon intratracheal dosage of 75 ug/kg 10 min prior to ovalbumin challenge; format: functional; outline: as §2
[14] = species: Homo sapiens; experiment: Ratio of inhibitiroy activities against human tryptase and human plasminogen activator urokinase microPa

Structure (SMILES)	IC50 [1]	Selectivity ratio [2]	Selectivity ratio [3]	Selectivity ratio [4]	half-life [5]	Selectivity ratio [6]	Selectivity ratio [7]	half-life [8]	Dose [9]	Rlung [10]	Cdyn [11]	Cdyn [12]	Rlung [13]	Selectivity ratio [14]
N=C(N)NCCC[C@H]1C(=O)N(C(=O)Nc2ccccc2)[C@@H]1C(=O)O (stereo in doubt) [listing 1 of 2 here]	5380 nM													
CNC(=O)[C@@H]1[C@@H](CCCN=C(N)N)C(=O)N1C(=O)N1CCN(C(=O)OC(C)(C)C)CC1	0.7 nM	6800	3	172	1910 min	75	177	18 min						
CC(C)(C)C(=O)N1CCN(C(=O)N2C(=O)[C@H](CCCN=C(N)N)[C@H]2C(=O)O)CC1	7 nM	> 1500	3	232	> 2880 min	154	> 1500	150 min						
CC(C)(C)OC(=O)N1CCN(C(=O)N2C(=O)[C@H](CCCN=C(N)N)[C@H]2C(=O)N2CCCCC2)CC1	3 nM	4430	1	205	> 2880 min	246	155	48 min						
CC(C)(C)NC(=O)N1CCN(C(=O)N2C(=O)[C@H](CCCN=C(N)N)[C@H]2C(=O)O)CC1	4 nM	> 8250	18	430	> 2880 min	135	2620	480 min	225 µg/kg	421 % delta	-69 % delta	-43 % delta	89 % delta	
N=C(N)NCCC[C@H]1C(=O)N(C(=O)Nc2ccccc2)[C@@H]1C(=O)O (stereo in doubt; 8a) [listing 1 of 2 here]		117	1	52		3	1550							
CC(C)(C)OC(=O)N1CCN(C(=O)N2C(=O)[C@H](CCCN=C(N)N)[C@H]2C(N)=O)CC1 (single isomer, unassigned)	0.4 nM	8300	6	227	2520 min	82	105	18 min						
N=C(N)NCCC[C@H]1C(=O)N(C(=O)c2ccc(-c3ccccc3)cc2)[C@@H]1C(=O)O	1 nM	1610	2	8	666 min	3270	65	< 6 min						
N=C(N)NCCC[C@H]1C(=O)N(C(=O)c2cccs2)[C@@H]1C(=O)O	1 nM	109	3	12	522 min	5	190	< 6 min						
N=C(N)NCCC[C@H]1C(=O)N(C(=O)N2CCN(C(=O)OCCc3ccccc3)CC2)[C@@H]1C(=O)O	0.7 nM	14200	8	302	> 2880 min	926	3320	420 min						
COC(=O)N1CCN(C(=O)N2C(=O)[C@H](CCCN=C(N)N)[C@H]2C(=O)O)CC1	9 nM	> 1200	2	210	> 2880 min		683	336 min						70
CC(C)(C)OC(=O)N1CCN(C(=O)N2C(=O)[C@H](CCCN=C(N)N)[C@H]2C(=O)O)CC1	4 nM	> 8250	8	295	> 2880 min	218	> 8250	372 min						
CC(C)(C)CC(=O)N1CCN(C(=O)N2C(=O)[C@H](CCCN=C(N)N)[C@H]2C(=O)O)CC1	11 nM	> 1000	1.5	314	> 2880 min	8	> 1000	390 min						
N=C(N)NCCC[C@H]1C(=O)N(C(=O)NC2CCCCC2)[C@@H]1C(=O)O					> 2880 min			546 min						
N=C(N)NCCC[C@H]1C(=O)N(C(=O)Nc2ccccc2)[C@@H]1C(=O)O (stereo in doubt) [listing 2 of 2 here]		> 6	0.3	> 6										
CCN(CC)C(=O)N1CCN(C(=O)N2C(=O)[C@H](CCCN=C(N)N)[C@H]2C(=O)O)CC1	5 nM	> 6600	3	227	> 2880 min	520	> 6600	384 min						
N=C(N)NCCC[C@H]1C(=O)N(C(=O)NCc2ccccc2)[C@@H]1C(=O)O	71 nM	465	2	45	> 2880 min	16	465	408 min						
N=C(N)NCCC[C@H]1C(=O)N(C(=O)N2CCN(C(=O)c3ccccc3)CC2)[C@@H]1C(=O)O	5.2 nM	> 2000	1	332	> 2880 min	142	286	234 min						
N=C(N)NCCC[C@H]1C(=O)N(C(=O)c2ccccc2)[C@@H]1C(=O)O	9 nM	128	1	17		3	142							
N=C(N)NCCC[C@H]1C(=O)N(C(=O)N2CCN(S(=O)(=O)c3ccccc3)CC2)[C@@H]1C(=O)O	13 nM	> 2500	14	147	> 2880 min	43	556	102 min						
N=C(N)NCCC[C@H]1C(=O)N(C(=O)Nc2ccccc2)[C@@H]1C(=O)O (relative stereo)	992 nM													
N=C(N)NCCC[C@H]1C(=O)N(S(=O)(=O)c2ccc(-c3ccccc3)cc2)[C@@H]1C(=O)O	1 nM	4370	1	47	636 min	44	7	< 6 min						
N=C(N)NCCC[C@H]1C(=O)N(C(=O)Nc2ccccc2)[C@@H]1C(=O)O (stereo in doubt; 8a) [listing 2 of 2 here]	6 nM				> 2880 min			132 min						
